{"source": "ChEMBL document CHEMBL1255440", "about": "“An antimicrobial peptide that targets DNA repair intermediates in vitro inhibits Salmonella growth within murine macrophages” (Antimicrob Agents Chemother, 2010)", "key": {"[1]": {"test": "Cytotoxicity against mouse J774A1 cells assessed as live cells at 50 uM by calcein AM assay", "type": "cell-based, J774.A1", "conditions": "read-out: Activity; call rule not given here", "outline": "(§1)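 Cells seeded at 300,000/well and allowed to adhere, then given fresh DMEM with or without peptide for 24 h. Cells trypsinized, stained with a mammalian Live/Dead viability/cytotoxicity kit and analyzed by flow cytometry. Wilcoxon exact test.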"}, "J774.A1 [2]": {"tested_on": "J774.A1", "test": "Drug uptake in mouse J774A1 cells at 10 uM after 5 hrs in presence of 100 nM wortmannii PI3K inhibitor by confocal laser microscopy", "conditions": "j774.a1, 5 h"}, "J774.A1 [3]": {"tested_on": "J774.A1", "test": "Drug uptake in mouse J774A1 cells assessed as total peptide concentration at 50 uM after 5 hrs at 4 degC by HPLC analysis", "type": "ADME, cell-based", "conditions": "j774.a1, 5 h", "outline": "(§2)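 J774A.1 cells were seeded at 300,000 per well and allowed to adhere for 24 h at 37°C in 5% CO2. Medium was replaced with DMEM containing unlabeled peptide, and cells were held at 37°C or 4°C. After three washes in ice-cold PBS, cells were lysed in NP-40 buffer and debris spun out. Reverse-phase HPLC was read at 280 nm. Peaks at 17.5 and 17.75 min were integrated against a standard curve. Intracellular mM was calculated from 300,000 cells at 1 pl each, using monomer mass.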"}, "Salmonella typhimurium [4]": {"tested_on": "Salmonella typhimurium", "test": "Antibacterial activity against 1 MOI Salmonella enterica subsp. enterica serovar Typhimurium infected in mouse J774A1 cells assessed as fold reduction in bacterial growth at 100 uM after 24 hrs", "type": "functional, J774.A1", "outline": "(§3)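 J774A.1 cells or thioglycolate-elicited BALB/c peritoneal macrophages seeded at 200,000/well, overnight 37°C 5% CO2; infected with GFP strain SDT1416, 1 h invasion, washed, 1 h in DMEM with 15 μg/ml gentamicin. Then fresh DMEM plus 15 μg/ml gentamicin with or without peptide (DMSO vehicle) for 24 h at 37°C; macrophages lysed with 1% Triton X-100, plated on LB agar for CFU.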"}, "[5]": {"test": "Drug uptake in mouse peritoneal macrophages assessed as total peptide concentration at 150 uM after 24 hrs at 37 degC by HPLC analysis", "type": "ADME, cell-based", "conditions": "peritoneal macrophage cell", "outline": "(§4)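 Macrophages were elicited in 8–12-week-old female BALB/c mice with 4% thioglycolate i.p. and harvested by lavage 4 days later. Cells were seeded at 300,000 per well for 24 h, then given unlabeled peptide in DMEM for 24 h at 37°C. Lysates were run on reverse-phase HPLC at A280. Monomer (17.5 min) and dimer (17.75 min) peak areas were compared with a standard curve. Concentration assumed 1 pl per cell; values are means of three determinations.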"}, "J774.A1 [6]": {"tested_on": "J774.A1", "test": "Drug uptake in mouse J774A1 cells assessed as total peptide concentration at 50 uM after 5 hrs at 37 degC by HPLC analysis", "type": "ADME, cell-based", "conditions": "j774.a1, 5 h", "outline": "as §2"}, "J774.A1 [7]": {"tested_on": "J774.A1", "test": "Drug uptake in mouse J774A1 cells assessed as total peptide concentration at 100 uM after 5 hrs at 4 degC by HPLC analysis", "type": "ADME, cell-based", "conditions": "j774.a1, 5 h", "outline": "(§5)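 J774A.1 cells were incubated with unlabeled peptide for 5 or 24 h at 37°C or 4°C, washed in ice-cold PBS and lysed with NP-40 buffer. Lysates were run on reverse-phase HPLC with an acetonitrile/0.1% TFA gradient and A280 fractions. Monomer (~17.5 min) and dimer (~17.75 min) peak areas were compared against a standard curve. Intracellular mM was calculated using 300,000 cells and 1 pl/cell, with concentration expressed as monomer mass.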"}, "J774.A1 [8]": {"tested_on": "J774.A1", "test": "Drug uptake in mouse J774A1 cells assessed as dimer to monomer peptide ratio at 150 uM after 5 hrs at 37 degC by HPLC analysis", "type": "ADME, cell-based", "conditions": "j774.a1, 5 h", "outline": "as §5"}, "J774.A1 [9]": {"tested_on": "J774.A1", "test": "Drug uptake in mouse J774A1 cells assessed as dimer to monomer peptide ratio at 150 uM after 24 hrs at 37 degC by HPLC analysis", "type": "ADME, cell-based", "conditions": "j774.a1, 24 h", "outline": "as §5"}, "[10]": {"test": "Cytotoxicity against mouse peritoneal macrophages assessed as dead cells at 100 uM by propidium iodide assay", "type": "cell-based", "conditions": "peritoneal macrophage cell", "outline": "as §1"}, "Salmonella typhimurium [11]": {"tested_on": "Salmonella typhimurium", "test": "Antibacterial activity against 10 MOI Salmonella enterica subsp. enterica serovar Typhimurium G785 transfected with SOS-inducible beta-galactosidase reporter infected in mouse J774A1 cells assessed as SOS induction at 150 uM after 24 hrs postinfection", "type": "functional, J774.A1", "outline": "(§6)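 J774A.1 cells infected at MOI 10 with sulA promoter-lacZ reporter strain G785 using the gentamicin-protection protocol, treated with peptide (DMSO vehicle controls) plus 15 μg/ml gentamicin for 4 or 24 h. Released bacteria were plated for colony counts in parallel, and were incubated with 33 μM C12FDG (with 0.2 mM EDTA) in LB for 2 h at 37°C. Flow cytometry gave % fluorescein-positive among LPS-antibody-positive particles; Wilcoxon exact test.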"}, "J774.A1 [12]": {"tested_on": "J774.A1", "test": "Drug uptake in mouse J774A1 cells assessed as dimer to monomer peptide ratio at 100 uM after 24 hrs at 37 degC by HPLC analysis", "type": "ADME, cell-based", "conditions": "j774.a1, 24 h", "outline": "as §5"}, "J774.A1 [13]": {"tested_on": "J774.A1", "test": "Drug uptake in mouse J774A.1 cells assessed as total peptide concentration at 100 uM after 24 hrs at 4 degC by HPLC analysis", "conditions": "J774A.1, 24 h"}, "J774.A1 [14]": {"tested_on": "J774.A1", "test": "Drug uptake in mouse J774A1 cells assessed as total peptide concentration at 150 uM after 5 hrs at 4 degC by HPLC analysis", "type": "ADME, cell-based", "conditions": "j774.a1, 5 h", "outline": "as §2"}, "Salmonella typhimurium [15]": {"tested_on": "Salmonella typhimurium", "test": "Antibacterial activity against 1 MOI Salmonella enterica subsp. enterica serovar Typhimurium infected in mouse J774A1 cells assessed as reduction in bacterial growth after 24 hrs", "type": "functional, organism-based", "conditions": "J774.A1", "outline": "as §3"}, "[16]": {"test": "Cytotoxicity against mouse J774A1 cells assessed as reduction in metabolic activity at 100 uM after 24 hrs by MTT assay", "type": "ADME, cell-based, J774.A1", "conditions": "read-out: INH", "outline": "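Cells seeded at 40,000/well in 96-well plates, overnight 37°C 5% CO2, then treated 24 h in fresh DMEM. MTT (4 mg/ml stock in PBS) added for up to 3 h. Formazan solubilized overnight at 37°C in SDS/dimethylformamide/acid lysis buffer, OD read at 575 nm. Paired t tests.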"}, "J774.A1 [17]": {"tested_on": "J774.A1", "test": "Cytotoxicity against mouse J774A1 cells assessed as dead cells at 50 uM by propidium iodide assay", "type": "cell-based", "conditions": "j774.a1, 50 µM", "outline": "as §1"}, "J774.A1 [18]": {"tested_on": "J774.A1", "test": "Drug uptake in mouse J774A1 cells assessed as dimer to monomer peptide ratio at 50 uM after 5 hrs at 37 degC by HPLC analysis", "type": "ADME, cell-based", "conditions": "j774.a1, 5 h", "outline": "as §5"}, "[19]": {"test": "Drug uptake in mouse peritoneal macrophages assessed as total peptide concentration at 100 uM after 24 hrs at 37 degC by HPLC analysis", "type": "ADME, cell-based", "conditions": "peritoneal macrophage cell", "outline": "as §4"}, "J774.A1 [20]": {"tested_on": "J774.A1", "test": "Drug uptake in mouse J774A1 cells assessed as dimer to monomer peptide ratio at 100 uM after 5 hrs at 4 degC by HPLC analysis", "type": "ADME, cell-based", "conditions": "j774.a1, 5 h", "outline": "as §5"}, "J774.A1 [21]": {"tested_on": "J774.A1", "test": "Drug uptake in mouse J774A1 cells assessed as dimer to monomer peptide ratio at 150 uM after 5 hrs at 4 degC by HPLC analysis", "type": "ADME, cell-based", "conditions": "j774.a1, 5 h", "outline": "as §5"}, "[22]": {"test": "Cytotoxicity against mouse peritoneal macrophages assessed as live cells at 150 uM by calcein AM assay", "type": "cell-based, Peritoneal macrophage cell", "conditions": "read-out: Activity", "outline": "as §1"}, "Salmonella typhimurium [23]": {"tested_on": "Salmonella typhimurium", "test": "Antibacterial activity against 10 MOI Salmonella enterica subsp. enterica serovar Typhimurium G785 transfected with SOS-inducible beta-galactosidase reporter infected in mouse J774A1 cells assessed as bacterial number at 100 uM after 24 hrs postinfection", "type": "functional, J774.A1", "outline": "as §6"}, "Salmonella typhimurium [24]": {"tested_on": "Salmonella typhimurium", "test": "Antibacterial activity against 10 MOI Salmonella enterica subsp. enterica serovar Typhimurium G785 transfected with SOS-inducible beta-galactosidase reporter infected in mouse J774A1 cells assessed as bacterial number at 150 uM after 4 hrs postinfection", "type": "functional, J774.A1", "outline": "as §6"}}}
{"smiles": "N=C(N)NCCC[C@@H](NC(=O)[C@@H](CS)NC(=O)[C@@H](Cc1ccc(O)cc1)NC(=O)[C@@H](Cc1c[nH]c2ccccc12)NC(=O)[C@@H](CCCNC(=N)N)NC(=O)[C@H](N)Cc1c[nH]c2ccccc12)C(=O)O", "values": [{"measurement": "viability at 50 µM", "setting": "[1]", "value": 93, "unit": "%"}, {"measurement": "Drug uptake", "setting": "J774.A1 [2]", "value": "Not Active"}, {"measurement": "Drug uptake", "setting": "J774.A1 [3]", "value": 1.2, "unit": "mM"}, {"measurement": "fold change (FC)", "setting": "Salmonella typhimurium [4]", "value": "> 100"}, {"measurement": "Drug uptake", "setting": "[5]", "value": 24.8, "unit": "mM"}, {"measurement": "Drug uptake", "setting": "J774.A1 [6]", "value": 0.9, "unit": "mM"}, {"measurement": "Drug uptake", "setting": "J774.A1 [7]", "value": 7.7, "unit": "mM"}, {"measurement": "Ratio", "setting": "J774.A1 [8]", "value": 11}, {"measurement": "Ratio", "setting": "J774.A1 [9]", "value": 12.5}, {"measurement": "Activity", "setting": "[10]", "value": 3.1, "unit": "%"}, {"measurement": "Activity", "setting": "Salmonella typhimurium [11]", "value": 28.4, "unit": "%"}, {"measurement": "Ratio", "setting": "J774.A1 [12]", "value": 2.9}, {"measurement": "Drug uptake", "setting": "J774.A1 [13]", "value": 32.9, "unit": "mM"}, {"measurement": "Drug uptake", "setting": "J774.A1 [14]", "value": 15.8, "unit": "mM"}, {"measurement": "Activity", "setting": "Salmonella typhimurium [15]", "value": "Dose-dependent effect"}, {"measurement": "cytotoxicity at 24 h, 100 µM", "setting": "[16]", "value": 17.3, "unit": "%"}, {"measurement": "Activity", "setting": "J774.A1 [17]", "value": 4.3, "unit": "%"}, {"measurement": "Ratio", "setting": "J774.A1 [18]", "value": 2.1}, {"measurement": "Drug uptake", "setting": "[19]", "value": 7.4, "unit": "mM"}, {"measurement": "Ratio", "setting": "J774.A1 [20]", "value": 2.7}, {"measurement": "Ratio", "setting": "J774.A1 [21]", "value": 8.8}, {"measurement": "viability at 150 µM", "setting": "[22]", "value": 87.9, "unit": "%"}, {"measurement": "Activity", "setting": "Salmonella typhimurium [23]", "value": 2.8, "unit": "%"}, {"measurement": "Activity", "setting": "Salmonella typhimurium [24]", "value": 3, "unit": "%"}]}
